Assay outcomes as filed in PubChem.
Statin myotox sup – suppressors of statin myotoxicity in C2C12 myotubes, primary screen, cell-based, single point, plate reader | C2C12 myotubes + simvastatin, ATP luminescence, 48 h; scaled: DMSO 0, geranylgeraniol control 100 | rescue of ATP level, % at 7.49 µM | 330,000 compounds, 0.78% hits;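 active = mean ATP rescue above about 67%, or every replicate alone reaching that limit, limit read from the data, passing the limit was not always enough; inconclusive = no clear call, values can overlap the other calls; inactive = mean under the limit and some replicate under it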;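 also: myotubes were challenged with 10 µM simvastatin during compound exposure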
DENV2 CPE – inhibitors of DENV2 cytopathic effect, primary screen, cell-based, plate reader, single concentration; DENV2-infected cells, cytopathic effect rescue; CPE inhibition, % at 9.99 µM; 350,000 compounds, 1.7% hits; in the data active = CPE inhibition above about 20%, passing the limit was not always enough; inconclusive = no clear call, values can overlap the other calls; tested in BHK-21 cells
S100A4 MyoIIA – inhibitors of S100A4-myosin IIA peptide binding, primary screen, biochemical, fluorescence polarization, TAMRA-MyoIIA peptide | Protein S100-A4 (Homo sapiens), P26447 | 360,000 compounds, 0.14% hits | inhibition, % at 10.7 µM;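 active = mean inhibition of at least 70% across replicates, with every replicate also reaching that level; inconclusive = mean inhibition reaches 70% but some replicates fall short; inactive = mean inhibition below 70%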
Target sequence (P26447 whole entry, looked up): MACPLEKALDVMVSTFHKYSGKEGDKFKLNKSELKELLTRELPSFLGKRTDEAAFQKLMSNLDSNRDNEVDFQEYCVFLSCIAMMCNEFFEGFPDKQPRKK
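Material: S100A4 monomer (human). Medium: Calcium-containing HEPES buffer, pH 7.2. Probe or stimulus: labelled myosin peptide probe, 5 nM. Compound dosing: one concentration per compound. Timing: polarization read 5 min after assay mix addition, stable 5–60 min. Benchmarks: DMSO as neutral control, TFP as positive control.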
PGC1a acetyl inh – inhibitors of PGC1a acetylation signal, primary screen, cell-based, U2OS, AlphaScreen, inhibitor mode. AID 651687, 2012. inhibition, % at 15.6 µM. AlphaScreen anti-acetyl-lysine; with virally co-expressed GCN5 acetyltransferase. 350,000 compounds, 0.17% hits;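 active = every replicate shows inhibition of at least 40%; inconclusive = mean inhibition at least 40% but some replicate below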
SIRT5 inh – SIRT5 desuccinylase inhibitors, primary screen, biochemical, fluorescence imaging, single point, set 5; 330,000 compounds, 1.1% hits; inhibition, % at 15 µM; NAD-dependent protein deacylase sirtuin-5, mitochondrial (Homo sapiens), Q9NXA8; AID 652115, 2013; Purified SirT5, succinyl-peptide AMC, trypsin-coupled fluorescence; in the data active = inhibition above about 15%; inconclusive = no clear call, values can overlap the other calls
Target sequence (Q9NXA8 whole entry, looked up): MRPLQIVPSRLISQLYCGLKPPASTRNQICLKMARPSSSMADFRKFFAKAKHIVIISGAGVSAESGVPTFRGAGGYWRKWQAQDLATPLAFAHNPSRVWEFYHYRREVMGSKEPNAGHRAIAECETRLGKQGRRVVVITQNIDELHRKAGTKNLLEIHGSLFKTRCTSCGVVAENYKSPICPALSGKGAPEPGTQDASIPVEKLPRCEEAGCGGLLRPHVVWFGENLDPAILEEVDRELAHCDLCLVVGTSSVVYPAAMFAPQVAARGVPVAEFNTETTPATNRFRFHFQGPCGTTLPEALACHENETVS
Each line names hits and unclear results; the compound was inactive in the other large screens; ! = not active in a repeat. A selection: hits, their analogues and other compounds. The true share with any hit is near 2.9%.

COc1ccc(NC(=O)Nc2cccc3c2O[C@@H](CN(C)C(=O)Nc2ccc(OC)cc2)[C@H](C)CN([C@@H](C)CO)C3=O)cc1	none
Cn1c2ccccc2c(=O)c2cc(C#Cc3ccsc3)ccc21	DENV2 CPE 66.0 (no result: SIRT5 inh)
COc1ccccc1NC(=O)CCc1c(C)[nH]c(=O)c(C#N)c1C	Statin myotox sup 97.3 (no result: DENV2 CPE, S100A4 MyoIIA, SIRT5 inh)
Cc1noc(C)c1S(=O)(=O)N(C)C[C@H]1Oc2ccc(NS(=O)(=O)c3ccc(F)cc3)cc2C(=O)N([C@@H](C)CO)C[C@H]1C	none (no result: Statin myotox sup, DENV2 CPE, S100A4 MyoIIA, SIRT5 inh)
C[C@H](CO)N1C[C@H](C)[C@H](CN(C)C(=O)c2ccncc2)OCCCC[C@H](C)Oc2ccc(NC(=O)Cc3ccccc3)cc2C1=O	none
COc1ccc(S(=O)(=O)N2CCCCN3[C@H](C2)[C@@H](c2ccc(C#CC4CC4)cc2)[C@@H]3CO)cc1	none (no result: Statin myotox sup, DENV2 CPE, S100A4 MyoIIA, SIRT5 inh)
Cc1cccc(N/C=C(\[N+](=O)[O-])S(=O)(=O)c2ccccc2)c1	SIRT5 inh 40 (no result: Statin myotox sup)
C[C@H](CO)N1C[C@H](C)[C@@H](CN(C)C(=O)c2ccccc2)Oc2ncc(/C=C/c3ccccc3)cc2C1=O	none
O=C(CSCc1ccccc1)Nc1ccccc1C(=O)Nc1ccc(C(=O)O)cc1	DENV2 CPE 31.9
CCCNC(=O)C[C@@H]1C[C@@H]2c3cc(NC(=O)COC)ccc3O[C@@H]2[C@@H](CO)O1	DENV2 CPE inconclusive
CCCCCC(=O)N/N=C/c1ccc([N+](=O)[O-])o1	none (no result: Statin myotox sup)
Cc1cc(N)c(NC2=CC(=O)CC(C)(C)C2)cc1C	Statin myotox sup 138 (no result: DENV2 CPE, S100A4 MyoIIA, SIRT5 inh)
Cc1cccnc1NC(=O)c1ccc(S(=O)(=O)N2CCCC2)cc1	DENV2 CPE 65
COCC(=O)N1[C@H](CO)[C@H](c2ccccc2)[C@@H]1CNC(=O)c1ccccn1	SIRT5 inh 15
C#CC1(NC(=O)NC(C)(C)C)CCCCC1	none (no result: Statin myotox sup, DENV2 CPE, PGC1a acetyl inh)
OC[C@@H]1[C@@H](c2ccc(-c3ccc(F)cc3)cc2)[C@H]2CN(Cc3ccncc3)CCCCN12	none
COc1ccc(NC(=O)N(C)C[C@@H]2Oc3ccc(NS(=O)(=O)c4ccc(C)cc4)cc3C(=O)N([C@@H](C)CO)C[C@H]2C)cc1	none (no result: DENV2 CPE, S100A4 MyoIIA, SIRT5 inh)
CN(C)C(=O)C[C@H]1CC[C@H]2[C@@H](COc3ccc(NC(=O)C4CCOCC4)cc3C(=O)N2C)O1	none
CC(C)(C)OC(=O)NC(CC(=O)OCc1ccccc1)C(=O)O (centres undefined)	DENV2 CPE 47
C[C@@H]1CN([C@@H](C)CO)C(=O)c2cc(NS(=O)(=O)c3cn(C)cn3)ccc2O[C@@H](C)CCCCO[C@H]1CN(C)C(=O)Nc1ccc(F)cc1	none (no result: Statin myotox sup)
C[C@H](CO)N1C[C@H](C)[C@@H](CN(C)S(C)(=O)=O)Oc2ccc(NC(=O)Nc3ccccc3)cc2C1=O	DENV2 CPE 88!
CC=Cc1ccc2n(c1=O)C[C@@H]1[C@@H](CO)[C@H](C(=O)NCC(F)(F)F)N(CC)[C@H]21 (mixture of isomers)	none
N#C[C@@H]1[C@H](c2ccccc2-c2ccccc2)[C@H](CO)N1C(=O)NC1CCCC1	none (no result: Statin myotox sup, S100A4 MyoIIA)
C[C@@H]1CCCCO[C@H](CN(C)S(=O)(=O)c2ccc(F)cc2)[C@H](C)CN([C@@H](C)CO)C(=O)c2cc(NC(=O)Cc3ccccc3)ccc2O1	Statin myotox sup 152.3 (no result: S100A4 MyoIIA, SIRT5 inh)
C/C(=N/NC(=O)CNC(=O)CCc1ccccc1)c1ccc(Cl)c(Cl)c1	SIRT5 inh 16 (no result: Statin myotox sup, PGC1a acetyl inh)
C[C@H]1CN([C@@H](C)CO)C(=O)c2cccc(NS(=O)(=O)c3ccc(Cl)cc3)c2O[C@H]1CN(C)C(=O)Nc1ccccc1	DENV2 CPE 40
COc1ccc(S(=O)(=O)N2CCCCN3[C@H](CO)[C@@H](c4ccc(C#CC5CC5)cc4)[C@@H]3C2)cc1	SIRT5 inh 20 (no result: Statin myotox sup)
O=C(CCN1C(=O)/C(=C/c2ccccc2)SC1=S)Nc1ccccn1	Statin myotox sup 93
C[C@H](NC(=O)C[C@H]1C[C@H]2c3cc(NC(=O)CC4CC4)ccc3O[C@H]2[C@H](CO)O1)c1ccccc1	none
COc1ccc(C(=O)NCC2(c3ccccc3)CCCC2)c(OC)c1	none
CN1C(=O)/C(=C2\SC(N3CCCCCC3)=NC2=O)c2ccccc21	SIRT5 inh 32 (no result: DENV2 CPE, PGC1a acetyl inh)
O=C(NC1CCCC1)[C@@H]1[C@@H](CO)[C@@H]2Cn3c(ccc(-c4ccccc4)c3=O)[C@H]1N2CC1CC1	DENV2 CPE 25 (no result: Statin myotox sup)
CN1C(=O)c2cc(NC(=O)Nc3ccccc3F)ccc2OC[C@H]2O[C@@H](CC(=O)NCc3ccc(-c4ccccc4)cc3)CC[C@H]21	DENV2 CPE 48.3
O=C1CN(Cc2ccccc2)C[C@@H]2[C@@H](c3ccc(-c4ccccc4F)cc3)[C@@H](CO)N12	none (no result: Statin myotox sup)
CCCNC(=O)N(C)C[C@@H]1Oc2ncc(C#CCC(C)C)cc2C(=O)N([C@@H](C)CO)C[C@@H]1C	none (no result: Statin myotox sup)
O=C(C[C@H]1CC[C@@H]2[C@H](COC[C@@H](O)CN2Cc2nccs2)O1)NCc1ccc(-c2ccccc2)cc1	DENV2 CPE 33.9
O=C(Nc1ccc2c(c1)OCCO2)C(c1ccnc2ccccc12)n1c(=O)c(-c2ccco2)nc2ccccc21 (centres undefined)	DENV2 CPE 50 (no result: Statin myotox sup, PGC1a acetyl inh)
C[C@H]1CN([C@@H](C)CO)C(=O)c2cc(NC(=O)CCC(F)(F)F)ccc2O[C@H]1CN(C)S(=O)(=O)c1ccc(Cl)cc1	DENV2 CPE 73.3
Cc1ccsc1C(=O)NNC(=O)CCN1CCN(c2ccccc2)CC1	SIRT5 inh 18.8 (no result: Statin myotox sup, PGC1a acetyl inh)
O=C(CN1CCOCC1)N[C@@H]1CC[C@H](CCNC(=O)Nc2cc(F)ccc2F)O[C@@H]1CO	SIRT5 inh 16
O=C(CSc1nnc(-c2ccncc2)o1)Nc1cccc(F)c1	none (no result: PGC1a acetyl inh)
CCS(=O)(=O)N1CCCCN2[C@H](CO)[C@@H](c3ccc(-c4ccc(C#N)cc4)cc3)[C@@H]2C1	DENV2 CPE 65
CC(C)N(C[C@@H]1[C@H](c2ccccc2)[C@@H](CO)N1S(C)(=O)=O)C(=O)CN(C)C	DENV2 CPE 54.5
CCOC(=O)CSc1nc(=O)n2ccc(C)cc2n1	SIRT5 inh 31.2 (no result: Statin myotox sup)
Cc1ccc([C@@H]2[C@@H]3C(=O)N(c4ccccc4)C(=O)[C@@H]3[C@]3(C)C(=O)N(CC4CC4)CC(=O)N23)o1	DENV2 CPE 50
C[C@H](CO)N1C[C@H](C)[C@@H](CN(C)Cc2ccc(F)cc2)Oc2cc(C#CC3CC3)ccc2S1(=O)=O	none (no result: PGC1a acetyl inh)
O=C(NC1CCCCC1)[C@H]1[C@H](CO)[C@H]2Cn3c(cccc3=O)[C@@H]1N2CC1CCCCC1	none (no result: Statin myotox sup)
O=C(NCC[C@@H]1CC[C@H](NC(=O)c2cnccn2)[C@@H](CO)O1)Nc1ccc(Cl)cc1	none
C[C@@H]1CCCCO[C@H](CN(C)C(=O)NC2CCCCC2)[C@@H](C)CN([C@@H](C)CO)C(=O)c2cc(NS(=O)(=O)c3ccccc3)ccc2O1	none (no result: Statin myotox sup)
S=c1[nH]nc(-c2ccccc2)n1/N=C/c1cccs1	none (no result: DENV2 CPE, SIRT5 inh)
O=C(NCc1ccc(F)cc1)c1cc(-c2ccccn2)nc2ccc(S(=O)(=O)N3CCOCC3)cc12	DENV2 CPE 31 (no result: SIRT5 inh)
C[C@@H]1CN([C@H](C)CO)C(=O)c2cc(C#CC(C)(C)O)cnc2O[C@@H]1CN(C)Cc1cncnc1	none
O=C(c1ccncc1)N1C[C@@H]2[C@H](c3ccccc31)[C@H](CO)N2C(=O)Nc1cccc(F)c1	SIRT5 inh 18.0
COc1cc(-c2cc(N3C(=O)Nc4ccccc4N3O)n[nH]2)cc(OC)c1OC	none (no result: Statin myotox sup, DENV2 CPE, S100A4 MyoIIA, SIRT5 inh)
